In ChEMBL document CHEMBL1926551, “Design, synthesis and in vitro evaluation of novel chroman-4-one, chroman, and 2H-chromene derivatives as human rhinovirus capsid-binding inhibitors” (Bioorg Med Chem, 2011):
Calls of active or inactive are those of the source. No cut-off for these calls is given here.

Assays:
[1] = system: rhinovirus A1B; test: Antiviral activity against Human rhinovirus 1B in human HeLa cell monolayers assessed as reduction of viral infectivity at 42 uM at 56 degC pre-treated for 1 hr before thermal treatment measured after 20 mins by plaque assay (reference value: 2.9 log PFU/mL); type: functional
[2] = system: rhinovirus A1B; test: Antiviral activity against Human rhinovirus 1B infected in human HeLa cells assessed as inhibition of virus induced-plaque formation after 3 days by neutral red-based plaque reduction assay; type: functional, organism-based; settings: Rhinovirus A, 72 h
Outline: (§1)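 HeLa (Ohio) monolayers infected with virus giving about 100 plaques/well and adsorbed 1 h at 33 °C. The inoculum was removed and cells were overlaid with plaque medium ± fourfold compound dilutions, starting from the maximum non-cytotoxic concentration (MNTC). After 3 days at 33 °C, cells were stained with neutral red (0.2 mg/mL in PBS, pH 7.4) and plaques counted, triplicate wells.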

[3] = system: rhinovirus B14; test: Antiviral activity against Human rhinovirus 14 infected in human HeLa cells assessed as inhibition of virus induced-plaque formation at 12.5 uM after 3 days by neutral red-based plaque reduction assay; type: functional; settings: Rhinovirus B, 72 h
Outline: as §1, with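 “wells. IC50 came from % plaque reduction vs log dose; where 50% was not reached, % inhibition at the MNTC was reported.” for “wells.”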

[4] = system: rhinovirus A1B; test: Antiviral activity against Human rhinovirus 1B in human HeLa cell monolayers assessed as reduction of viral infectivity at 42 uM at pH 5 pre-treated for 1 hr before mild acid treatment measured after 30 mins by plaque assay (reference value: 3.8 log PFU/mL); type: functional
[5] = system: rhinovirus A1B; test: Antiviral activity against Human rhinovirus 1B infected in human HeLa cells assessed as reduction of viral yield at 42 uM treated 30 mins after viral adsorption measured after 10 hrs by neutral red-based plaque reduction assay; type: functional; settings: Rhinovirus A
[6] = Therapeutic index, ratio of TC50 for human HeLa cells to IC50 for Human rhinovirus 1B infected in human HeLa cells; type: cell-based; settings: read-out: TI
Outline: (§2)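 Therapeutic index calculated as HeLa TC50 (XTT, 3 days) divided by the plaque-reduction IC50 for the respective serotype.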

[7] = system: rhinovirus A1B; test: Antiviral activity against Human rhinovirus 1B infected in human HeLa cells assessed as reduction of viral yield at 42 uM at 4 degC treated immediately after viral adsorption after 1 hr by neutral red-based plaque reduction assay; type: functional, organism-based
[8] = system: rhinovirus A1B; test: Antiviral activity against Human rhinovirus 1B infected in human HeLa cells assessed as reduction of viral yield at 42 uM treated before viral adsorption measured after 10 hrs by neutral red-based plaque reduction assay; type: functional; settings: Rhinovirus A
[9] = system: rhinovirus A1B; test: Antiviral activity against Human rhinovirus 1B infected in human HeLa cells assessed as reduction of viral yield at 42 uM treated 60 mins after viral adsorption measured after 10 hrs by neutral red-based plaque reduction assay; type: functional; settings: Rhinovirus A
[10] = system: rhinovirus A1B; test: Antiviral activity against Human rhinovirus 1B infected in human HeLa cells measured after dilution; type: functional, organism-based
Outline: (§3)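 HRV 1B suspension at high titre incubated ± 42 µM compound for 1 h at 33 °C. It was then serially diluted 10-fold to reach non-inhibitory free compound levels, and infectivity was titrated by plaque assay on HeLa monolayers.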

[11] = system: rhinovirus A1B; test: Antiviral activity against Human rhinovirus 1B infected in human HeLa cells assessed as reduction of viral yield at 42 uM treated 45 mins after viral adsorption measured after 10 hrs by neutral red-based plaque reduction assay; type: functional; settings: Rhinovirus A
[12] = system: rhinovirus A1B; test: Antiviral activity against Human rhinovirus 1B assessed as reduction in infectivity titers at 42 uM after 1 hr using HeLa cell monolayers by plaque assay (reference value: 5.33 * 10^6 PFU/mL); type: functional; outline: as §3
[13] = system: rhinovirus A1B; test: Antiviral activity against Human rhinovirus 1B infected in human HeLa cells assessed as reduction of viral yield at 42 uM treated together with viral inoculum after 10 hrs by neutral red-based plaque reduction assay; type: functional; settings: Rhinovirus A
Outline: (§4)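 One-step growth: confluent HeLa monolayers infected with HRV 1B at MOI 5. Virus bound 1 h at 4 °C, then washed thrice with cold PBS; cultures were incubated at 33 °C to 10 h p.i. 42 µM compound was present either during binding only or throughout binding plus replication. Cultures were freeze-thawed three times, clarified, and yield titrated by plaque assay on HeLa.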

[14] = system: rhinovirus A1B; test: Antiviral activity against Human rhinovirus 1B infected in human HeLa cells assessed as reduction of viral yield at 42 uM treated 4 hrs after viral adsorption measured after 10 hrs by neutral red-based plaque reduction assay; type: functional; settings: Rhinovirus A
[15] = system: rhinovirus A1B; test: Antiviral activity against Human rhinovirus 1B infected in human HeLa cells assessed as reduction of viral yield at 42 uM treated 2 hrs after viral adsorption measured after 10 hrs by neutral red-based plaque reduction assay; type: functional; settings: Rhinovirus A
[16] = system: rhinovirus A1B; test: Antiviral activity against Human rhinovirus 1B infected in human HeLa cells assessed as reduction of viral yield at 42 uM treated at the end of viral adsorption followed by washout after 6 hrs measured after 10 hrs by neutral red-based plaque reduction assay; type: functional; settings: Rhinovirus A
[17] = system: rhinovirus A1B; test: Antiviral activity against Human rhinovirus 1B infected in human HeLa cells assessed as reduction of viral yield at 42 uM treated at the end of viral adsorption followed by washout after 30 mins to 1 hr measured after 10 hrs by neutral red-based plaque reduction assay; type: functional; settings: Rhinovirus A
[18] = system: rhinovirus A1B; test: Antiviral activity against Human rhinovirus 1B infected in human HeLa cells assessed as reduction of viral yield at 42 uM treated 15 mins after viral adsorption measured after 10 hrs by neutral red-based plaque reduction assay; type: functional; settings: Rhinovirus A
[19] = Cytotoxicity against human HeLa cells after 3 days by microscopic analysis; type: cell-based; settings: read-out: MNCC
Outline: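 HeLa cells exposed to twofold compound dilutions for 3 days at 37 °C and morphology scored microscopically on day 3. The MNTC is the highest concentration leaving morphology and viability unchanged in 100% of cells.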

[20] = system: rhinovirus A1B; test: Antiviral activity against Human rhinovirus 1B infected in human HeLa cells assessed as reduction of viral yield at 42 uM treated at the end of viral adsorption measured after 10 hrs by neutral red-based plaque reduction assay; type: functional, organism-based; settings: TDE = time-dependent effect
[21] = Cytotoxicity against human HeLa cells after 3 days by XTT based ELISA reader; type: cell-based; settings: read-out: TC50
Outline: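 HeLa cells seeded at 2 × 10^3 cells/well in growth medium (MEM, 8% FCS) with twofold compound dilutions from the maximum soluble concentration, triplicate wells. Matched ethanol controls were run. Plates were held 3 days at 37 °C, 5% CO2, then XTT was added (final 0.15 mg/mL) for 4 h.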

[22] = system: rhinovirus A1B; test: Antiviral activity against Human rhinovirus 1B infected in human HeLa cells assessed as reduction of viral yield at 42 uM treated 6 hrs after viral adsorption measured after 10 hrs by neutral red-based plaque reduction assay; type: functional; settings: Rhinovirus A
[23] = system: rhinovirus A1B; test: Antiviral activity against Human rhinovirus 1B infected in human HeLa cells assessed as reduction of viral yield at 42 uM treated during viral adsorption measured after 10 hrs by neutral red-based plaque reduction assay; type: functional; settings: Rhinovirus A; outline: as §4
[24] = Therapeutic index, ratio of TC50 for human HeLa cells to IC50 for Human rhinovirus 14 infected in human HeLa cells; type: cell-based; settings: read-out: TI; outline: as §2
[25] = system: rhinovirus B14; test: Antiviral activity against Human rhinovirus 14 infected in human HeLa cells assessed as inhibition of virus induced-plaque formation after 3 days by neutral red-based plaque reduction assay; type: functional, organism-based; settings: Rhinovirus B, 72 h
Outline: as §1, with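 “wells. IC50 came from % plaque reduction vs log dose; where 50% was not reached, % inhibition at the MNTC was reported.” for “wells.”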

Question: Which log10PFU/ml [1] does the source give for `Clc1ccc2c(c1)C=C(/C=C/Cc1ccccc1)CO2` here?
Answer: 1.8

Question: And the IC50 [2]?
Answer: 0.42 µM

Question: And the inhibition at 12.5 µM [3]?
Answer: 23%

Question: And the log10PFU/ml [4]?
Answer: 2.8

Question: And the inhibition at 42 µM [5]?
Answer: > 80%

Question: And the selectivity ratio [6]?
Answer: 59.5

Question: And the inhibition [7]?
Answer: Active

Question: And the inhibition at 42 µM [8]?
Answer: 6%

Question: What about the inhibition at 42 µM [9] of the same compound?
Answer: > 80%

Question: What about the Activity [10] of the same compound?
Answer: inactive

Question: What about the inhibition at 42 µM [11] of the same compound?
Answer: > 80%

Question: And the PFU/ml [12]?
Answer: 5110000

Question: What about the inhibition at 42 µM [13] of the same compound?
Answer: 88.5%

Question: What about the inhibition at 42 µM [14] of the same compound?
Answer: 12%

Question: And the inhibition at 42 µM [15]?
Answer: 31%

Question: What about the inhibition at 42 µM [16] of the same compound?
Answer: 93%

Question: And the inhibition at 42 µM [17]?
Answer: 35%

Question: And the inhibition at 42 µM [18]?
Answer: > 80%

Question: And the MNTC at 72 h [19]?
Answer: 12.5 µM

Question: What about the inhibition [20] of the same compound?
Answer: tde

Question: And the CC50 at 72 h [21]?
Answer: 25 µM

Question: And the inhibition at 42 µM [22]?
Answer: 1%

Question: And the inhibition at 42 µM [23]?
Answer: 16%

Question: Which IC50 [2] does the source give for `Fc1ccc2c(c1)C/C(=C/C=C/c1ccccc1)CO2` here?
Answer: 5.57 µM

Question: What about the selectivity ratio [24] of the same compound?
Answer: 2.05

Question: What about the selectivity ratio [6] of the same compound?
Answer: 13.5

Question: What about the IC50 [25] of the same compound?
Answer: 36.5 µM

Question: And the MNTC at 72 h [19]?
Answer: 50 µM

Question: And the CC50 at 72 h [21]?
Answer: 75 µM

Question: Which results are given for `C(/C=C/c1ccccc1)=C1/COc2ccccc2C1`?
Answer: IC50 [2]: 0.99 µM; selectivity ratio [24]: 2.1; selectivity ratio [6]: 101; IC50 [25]: 47.6 µM; MNTC at 72 h [19]: 50 µM; CC50 at 72 h [21]: 100 µM

Question: For `Clc1ccc(C/C=C/C2=Cc3ccccc3OC2)cc1`, which IC50 [2] is on record?
Answer: 3.61 µM

Question: What about the selectivity ratio [24] of the same compound?
Answer: 2.22

Question: And the selectivity ratio [6]?
Answer: 27.7

Question: What about the IC50 [25] of the same compound?
Answer: 45.1 µM

Question: And the MNTC at 72 h [19]?
Answer: 50 µM

Question: And the CC50 at 72 h [21]?
Answer: 100 µM

Question: Which results are given for `O=C1/C(=C/C#Cc2ccccc2)COc2ccccc21`?
Answer: IC50 [2]: 9.3 µM; selectivity ratio [24]: 2.5; selectivity ratio [6]: 5.38; IC50 [25]: 20 µM; MNTC at 72 h [19]: 25 µM; CC50 at 72 h [21]: 50 µM

Question: Which IC50 [2] does the source give for `O=C1/C(=C/C#Cc2ccccc2)COc2ccc(Cl)cc21` here?
Answer: 7.89 µM

Question: And the selectivity ratio [24]?
Answer: 2.47

Question: What about the selectivity ratio [6] of the same compound?
Answer: 9.51

Question: What about the IC50 [25] of the same compound?
Answer: 30.4 µM

Question: What about the MNTC at 72 h [19] of the same compound?
Answer: 50 µM

Question: And the CC50 at 72 h [21]?
Answer: 75 µM

Question: Which IC50 [2] does the source give for `C1=C(/C=C/Cc2ccccc2)COc2ccccc21` here?
Answer: 13.6 µM

Question: And the selectivity ratio [24]?
Answer: 6.76

Question: What about the selectivity ratio [6] of the same compound?
Answer: 5.52

Question: And the IC50 [25]?
Answer: 11.1 µM

Question: What about the MNTC at 72 h [19] of the same compound?
Answer: 50 µM

Question: And the CC50 at 72 h [21]?
Answer: 75 µM

Question: Which results are given for `Clc1ccc(/C=C/C=C2\COc3ccc(Cl)cc3C2)cc1`?
Answer: IC50 [2]: 11.5 µM; selectivity ratio [24]: 3.02; selectivity ratio [6]: 2.18; IC50 [25]: 8.27 µM; MNTC at 72 h [19]: 12.5 µM; CC50 at 72 h [21]: 25 µM
